In the library only some 2.8% were active in any assay of this set; here they are far more common.
DENV2 CPE – inhibitors of DENV2 cytopathic effect; 350,000 compounds, 1.7% hits; DENV2-infected cells, cytopathic effect rescue, plate reader; CPE inhibition, % at 9.99 µM; AID 651640; in the data active = CPE inhibition above about 20%, passing the limit was not always enough; inconclusive = no clear call, values can overlap the other calls; tested in BHK-21 cells
E-selectin induc – E-selectin induction on HUVECs | P16581 | HUVEC E-selectin immunofluorescence imaging; normalized: neutral wells 0, TNF-alpha wells 100 | activation, % at 7.58 µM | 260,000 compounds, 0.37% hits | AID 686992;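 active = mean E-selectin-positive cell signal at least 10% of the positive control, reached in at least 60% of replicates, without over 20% cell loss; inconclusive = no rule given, readout overlaps actives, possibly toxicity-flagged; inactive = the rest, including those meeting only one limit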
Target sequence (P16581 whole entry, looked up): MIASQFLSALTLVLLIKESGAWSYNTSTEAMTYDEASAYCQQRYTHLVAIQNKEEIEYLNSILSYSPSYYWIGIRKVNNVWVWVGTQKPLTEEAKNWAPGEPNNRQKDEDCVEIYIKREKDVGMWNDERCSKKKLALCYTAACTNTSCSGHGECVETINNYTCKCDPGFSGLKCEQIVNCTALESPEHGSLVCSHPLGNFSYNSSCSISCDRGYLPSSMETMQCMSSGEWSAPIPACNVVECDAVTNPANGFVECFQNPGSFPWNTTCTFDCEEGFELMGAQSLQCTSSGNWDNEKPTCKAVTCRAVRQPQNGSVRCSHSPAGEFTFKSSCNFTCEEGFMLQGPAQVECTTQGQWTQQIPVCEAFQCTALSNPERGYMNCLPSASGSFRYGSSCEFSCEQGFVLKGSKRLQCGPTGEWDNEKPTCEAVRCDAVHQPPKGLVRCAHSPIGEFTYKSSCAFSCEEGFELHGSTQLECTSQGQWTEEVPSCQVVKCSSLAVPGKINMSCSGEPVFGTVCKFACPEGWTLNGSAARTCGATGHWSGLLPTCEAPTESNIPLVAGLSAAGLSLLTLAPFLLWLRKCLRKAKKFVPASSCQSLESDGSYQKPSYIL
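Test system: HUVEC; input: 3,000 HUVEC/well; measured by: immunofluorescence imaging; read-out: % PE-positive cells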
SIRT5 block – sirtuin-5 (human) deacylase inhibition | Q9NXA8 | Purified SirT5, succinyl-peptide AMC, trypsin-coupled fluorescence | inhibition, % at 15 µM | 330,000 compounds, 1.1% hits; in the data active = inhibition above about 15%; inconclusive = no clear call, values can overlap the other calls
Hits are given with their value; – = inactive; ? = inconclusive; · = no result given.

SMILES	DENV2 CPE	E-selectin induc	SIRT5 block
CCCS(=O)(=O)c1c(S(=O)(=O)CCC)c2c(N)cccn2c1C(=O)c1ccc(OC)cc1	–	·	16
COc1ccc(S(=O)(=O)N2CCCCCC2)cc1C(=O)N(C)CC(=O)Nc1ccc(F)cc1	–	–	20.5
Cc1noc(C)c1NC(=O)N(C)C[C@@H]1Oc2ccc(NC(=O)C3CCCCC3)cc2CC(=O)N([C@H](C)CO)C[C@H]1C	–	–	–
CCC[C@@H](CN1CCC[C@H]1CN1C(N)=NC[C@@H]1Cc1ccccc1)N1C[C@@H](Cc2ccccc2)N(CCc2ccc(Cl)c(Cl)c2)C1=N	–	–	·
N#Cc1c(SCC(=O)Nc2nc3ccccc3s2)sc2c(O)cc(=O)[nH]c12	–	–	–
C[C@H]1CN([C@@H](C)CO)C(=O)c2cc(NS(=O)(=O)c3ccccc3)ccc2O[C@@H]1CN(C)Cc1ccc(Oc2ccccc2)cc1	–	–	–
Cc1cccc(CSCC(=O)NCc2ccc(S(N)(=O)=O)cc2)c1	–	–	15.2
C[C@@H]1CCCCO[C@H](CN(C)S(C)(=O)=O)[C@@H](C)CN([C@H](C)CO)C(=O)c2cc(NC(=O)Nc3ccc(C(F)(F)F)cc3)ccc2O1	–	–	–
Cc1cc(-c2cc(NC(=O)Cc3c(C)[nH]c4ccccc34)ccc2N(C)c2cccnc2)ccc1F	–	–	·
COc1ccc(C#Cc2ccc([C@H]3[C@@H](CO)N4CCCCN(S(=O)(=O)c5ccccc5)C[C@@H]34)cc2)cc1	81.9	–	–
COc1ccc2c3c(n(C)c2c1)[C@H](CO)N(S(C)(=O)=O)CC31CCN(C(=O)CN(C)C)CC1	?	–	·
C[C@H]1CN([C@@H](C)CO)C(=O)Cc2cc(NS(=O)(=O)c3cccs3)ccc2O[C@H]1CN(C)C(=O)Nc1ccc(F)cc1	–	–	–
O=C(NCC[C@@H]1CC[C@H](NC(=O)C2CC2)[C@H](CO)O1)c1ccc(F)cc1	–	–	–
O=C(C[C@H]1CC[C@H](NS(=O)(=O)c2ccc(F)cc2)[C@@H](CO)O1)N1CCN(c2ccccc2)CC1	–	–	–
C[C@@H]1CN([C@@H](C)CO)C(=O)c2cc(NC(=O)CCC(F)(F)F)ccc2O[C@@H](C)CCCCO[C@@H]1CN(C)Cc1ccccc1	·	–	·
CO[C@H]1CN(C)C(=O)c2ccc(NC(C)=O)cc2OC[C@H](C)N(C(=O)c2ccncc2)C[C@@H]1C	–	–	–
CC(NC(=O)/C(C#N)=C/c1ccco1)c1ccccc1 (centres undefined)	?	–	–
Cc1c(Cl)cccc1NC(=O)C1CC(=O)N(C2CCCC2)C1 (centres undefined)	–	–	–
CC(O)(c1cccc(F)c1)c1nc(/C=C/c2ccccc2)cs1 (centres undefined)	22.3	–	·
C[C@@H]1CN([C@H](C)CO)C(=O)c2cc(NC(=O)c3ccccc3)ccc2O[C@@H](C)CCCCO[C@@H]1CN(C)C(=O)CCC(F)(F)F	–	–	–
CO[C@H]1CN(C)C(=O)c2cc(NS(=O)(=O)c3ccccc3F)ccc2OC[C@H](C)NC[C@H]1C	–	–	–
O=C(C[C@@H]1C=C[C@@H](NC(=O)c2ccncc2)[C@H](CO)O1)Nc1ccccc1	35	–	–
CCC(=O)Nc1ccc2c(c1)C(=O)N(C)[C@H]1CC[C@@H](CC(=O)N[C@H](C)c3ccccc3)O[C@H]1CO2	–	–	–
C[C@@H]1CN([C@H](C)CO)S(=O)(=O)c2ccc(C#CC3CC3)cc2O[C@@H]1CN(C)S(C)(=O)=O	–	–	–
C/C=C/c1ccc([C@@H]2[C@H](CO)N(C(=O)Cc3ccncc3)[C@H]2CNC(C)=O)cc1	30.5	–	·
SMILES	DENV2 CPE	E-selectin induc	SIRT5 block
C[C@@H]1CCCCO[C@H](CN(C)S(=O)(=O)c2ccccc2)[C@@H](C)CN([C@@H](C)CO)C(=O)c2cc(NS(=O)(=O)c3ccc(F)cc3)ccc2O1	25.3	–	–
Nc1nc(-c2ccc(-c3ccccc3)cc2)cs1	–	·	–
C[C@H](CO)N1C[C@H](C)[C@@H](CN(C)C(=O)Cc2cccnc2)Oc2ncc(C3=CCCCC3)cc2C1=O	–	–	–
O=C(Nn1c(-c2ccncc2)nc2ccccc2c1=O)c1ccccc1Br	–	114	–
CN(C)CCCNS(=O)(=O)c1ccc(NC2CCCCCC2)c([N+](=O)[O-])c1	–	·	28.7
CCCC(=O)N1CCC2(CC1)CN(C(=O)C1CCCC1)[C@@H](CO)c1[nH]c3cc(OC)ccc3c12	–	–	–
COc1ccc(C2=CC(=O)CC(C)(C)C2)cc1OC	·	–	·
COc1ccc(CN(C)C[C@@H]2OCCCC[C@H](C)Oc3ccc(NS(=O)(=O)c4ccc(OC)cc4)cc3C(=O)N([C@@H](C)CO)C[C@@H]2C)cc1	?	–	·
COCC(=O)Nc1ccc2c(c1)[C@H]1C[C@H](CC(=O)N[C@H](C)c3ccccc3)O[C@@H](CO)[C@H]1O2	–	–	–
O=C(C[C@@H]1C=C[C@H](NC(=O)C2CCOCC2)[C@H](CO)O1)NCC1CC1	–	–	–
COc1ccc(OCC(=O)N2CCc3ccccc3C2)cc1	–	·	–
CNC(=O)C[C@@H]1CC[C@H]2[C@@H](COc3ccc(NC(=O)c4ccc(F)cc4)cc3C(=O)N2C)O1	–	–	–
N#C[C@@H]1[C@H](c2ccc(-c3cccc(F)c3)cc2)[C@@H](CO)N1c1nc(-c2ccccc2)cs1	–	–	–
O=C(O)C1=C[C@@H](c2ccc(C(F)(F)F)cc2)C[C@@H](OCCCCO)O1	–	–	–
C[C@H](CO)N1C[C@H](C)[C@H](CN(C)C(=O)c2ccncc2)Oc2cc(/C=C/c3ccccc3)ccc2S1(=O)=O	–	–	–
C[C@H](CO)N1C[C@H](C)[C@H](CN(C)Cc2ccc(C(F)(F)F)cc2)Oc2ccc(NC(=O)Nc3ccc(C(F)(F)F)cc3)cc2C1=O	?	–	–
CN(C)C(=O)C[C@H]1C=C[C@H](NC(=O)Nc2cccc(F)c2)[C@@H](CO)O1	–	–	–
C[C@@H]1CN([C@@H](C)CO)C(=O)Cc2cc(NC(=O)CCN3CCOCC3)ccc2O[C@H]1CN(C)CC1CC1	–	–	–
Cn1cnc2c(N/N=C/c3cccs3)ncnc21	–	·	15.1
CO[C@@H]1CN(C)C(=O)c2cc(NC(=O)c3ccccc3F)ccc2OC[C@H](C)N(CC2CC2)C[C@@H]1C	43	–	–
COc1ccc(NC(=O)Nc2ccc3c(c2)C(=O)N([C@H](C)CO)C[C@H](C)[C@@H](CN(C)Cc2ccccc2)O3)cc1	43	–	–
COCC(=O)N1CCCCN2[C@@H](CO)[C@@H](c3ccc(-c4ccccc4)cc3)[C@@H]2C1	–	–	–
Nc1nnc(SCC(=O)Nc2cccc(Cl)c2)s1	49.5	–	–
CNC(=O)C[C@@H]1CC[C@H]2[C@@H](COc3ccc(NC(=O)Nc4cccc(F)c4)cc3C(=O)N2C)O1	–	–	·
CC1CCN(C(=O)c2ccc(CNc3c(N4CCCC4)c(=O)c3=O)cc2)CC1	–	–	–
CCOC(=O)C1C(c2cccnc2)NC(=O)NC1(O)C(F)(F)F (centres undefined)	–	·	–
C[C@H]1CN([C@@H](C)CO)C(=O)c2cccc(NC(=O)Nc3ccccc3)c2O[C@@H]1CN(C)CC1CCCCC1	–	–	–

Source: PubChem (Broad Institute)
